This is an account of results in ChEMBL document CHEMBL4354866, “TREK Channel Family Activator with a Well-Defined Structure-Activation Relationship for Pain and Neurogenic Inflammation” (J Med Chem, 2020).

Experiment [1] has as its target T1, Potassium channel subfamily K member 2 (Homo sapiens) (UniProt O95069).
T1 sequence (whole entry): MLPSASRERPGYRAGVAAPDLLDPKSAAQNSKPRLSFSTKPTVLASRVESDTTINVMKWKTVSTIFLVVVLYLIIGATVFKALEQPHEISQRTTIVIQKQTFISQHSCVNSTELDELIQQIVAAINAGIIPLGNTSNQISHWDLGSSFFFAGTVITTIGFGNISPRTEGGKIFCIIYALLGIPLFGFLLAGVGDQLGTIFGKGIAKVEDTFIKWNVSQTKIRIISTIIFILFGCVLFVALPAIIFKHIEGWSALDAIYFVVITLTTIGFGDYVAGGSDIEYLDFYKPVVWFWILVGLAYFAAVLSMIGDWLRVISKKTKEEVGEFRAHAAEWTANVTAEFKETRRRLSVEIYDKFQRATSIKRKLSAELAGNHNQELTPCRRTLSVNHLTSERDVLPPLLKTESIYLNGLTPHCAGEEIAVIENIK
Nature of the experiment: Activation of recombinant human TREK1 expressed in HEK293T cells assessed as change in single channel conductance by inside-out patch electrophysiological analysis. The experiment is classed as cell-based. Summed up: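 Inside-out patches from HEK-293T cells expressing human TREK-1 (pEGFP-N1), 10 μM compound. Conductance taken as first open-state amplitude over voltage at -60 or +60 mV.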

In experiment [2] the target is T2, Potassium channel subfamily K member 2 (Rattus norvegicus) (UniProt Q920B6).
T2 sequence (whole entry): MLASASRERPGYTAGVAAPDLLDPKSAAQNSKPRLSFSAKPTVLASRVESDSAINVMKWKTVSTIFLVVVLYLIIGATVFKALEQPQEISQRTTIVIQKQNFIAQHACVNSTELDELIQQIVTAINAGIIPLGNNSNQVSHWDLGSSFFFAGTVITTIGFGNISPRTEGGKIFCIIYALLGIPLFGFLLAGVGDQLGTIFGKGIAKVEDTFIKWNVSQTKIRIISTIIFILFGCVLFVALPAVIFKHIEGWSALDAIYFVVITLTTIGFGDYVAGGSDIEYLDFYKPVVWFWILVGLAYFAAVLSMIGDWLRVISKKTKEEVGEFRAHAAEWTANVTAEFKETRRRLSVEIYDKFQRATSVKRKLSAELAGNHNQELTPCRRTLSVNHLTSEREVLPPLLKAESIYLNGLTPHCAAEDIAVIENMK
Nature of the experiment: Activation of TREK in depolarized Sprague-Dawley rat DRG neurons assessed as resting membrane potential at 10 uM by whole cell […] electrophysiological analysis. The gist of the method:
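Dissociated rat DRG neurons in current clamp, held at 0 pA. Resting membrane potential recorded before and during 10 μM compound; n = 18 cells from 4 rats; paired t test.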

In experiment [3] the target is T3, TREK-2 two-pore-domain K+ channel (Mus musculus, UniProt Q3LS20).
T3 sequence (Q3LS20 whole entry): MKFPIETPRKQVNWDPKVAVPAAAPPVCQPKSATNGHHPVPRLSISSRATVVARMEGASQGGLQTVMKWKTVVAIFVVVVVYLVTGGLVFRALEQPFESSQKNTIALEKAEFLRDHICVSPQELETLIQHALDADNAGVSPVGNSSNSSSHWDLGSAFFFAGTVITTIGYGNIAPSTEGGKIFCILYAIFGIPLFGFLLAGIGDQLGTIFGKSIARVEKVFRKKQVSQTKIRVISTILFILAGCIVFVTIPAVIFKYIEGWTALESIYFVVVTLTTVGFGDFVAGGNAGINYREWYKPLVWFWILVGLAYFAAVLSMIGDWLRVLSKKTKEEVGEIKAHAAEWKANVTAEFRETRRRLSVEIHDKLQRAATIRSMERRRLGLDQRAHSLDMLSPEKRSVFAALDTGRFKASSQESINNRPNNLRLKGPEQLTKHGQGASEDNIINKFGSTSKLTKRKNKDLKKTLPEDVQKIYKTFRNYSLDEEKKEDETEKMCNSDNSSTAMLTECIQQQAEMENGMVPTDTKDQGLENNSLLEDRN
Nature of the experiment: Activation of recombinant mouse TREK2 expressed in HEK293T cells assessed as increase in K+ current amplitude by whole cell voltage clamp electrophysiological analysis. The experiment is classed as cell-based. The gist of the method:
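Transiently transfected HEK-293T cells, whole-cell voltage clamp. Held at -60 mV, 500-ms ramp -120 to +60 mV. Pipette (mM) 140 KCl, 5 EGTA, 10 HEPES, pH 7.4; external 145 NaCl, 4 KCl, pH 7.3. Compound diluted from 10 mM DMSO stock and applied extracellularly. Current increase over control fitted to concentration–response curves for EC50.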

The target of experiment [4] is T1, Potassium channel subfamily K member 2 (Homo sapiens). The experiment in a line: Activation of recombinant human TREK1 expressed in HEK293T cells assessed as change in single channel conductance by outside-out patch electrophysiological analysis. The experiment is classed as cell-based. Summed up:
(§1)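 Outside-out patches from HEK-293T cells transfected with human TREK-1 (pEGFP-N1). Pipettes 7–15 MΩ. Open probability measured at -60 and +60 mV. Conductance taken as first open-state current amplitude divided by voltage at ±60 mV.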

Experiment [5] deals with Mus musculus. Nature of the experiment: Analgesic activity in cerulein-induced mouse model of acute pancreatitis assessed as reduction in pancreatic inflammatory infiltration at 10 mg/kg, ip administered at 2 hrs interval for 10 hrs starting from post-first cerulein challenge and measured 12 hrs post-first cerulein challenge by H and E staining based histopathological analysis. The format is functional, organism-based. The gist of the method:
(§2)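 Cerulein pancreatitis: 7 hourly i.p. injections of 50 µg/kg; 10 mg/kg compound i.p. at 2, 4, 6, 8 and 10 h. Mice killed at 12 h and pancreas harvested for MPO activity and H&E histology. Ten random fields per slide scored blind by two observers for edema, inflammatory infiltration and acinar necrosis; n = 6.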

Experiment [6] has as its system Mus musculus. The experiment in a line: Analgesic activity in CFA-induced mouse model of chronic inflammatory pain assessed as increase in paw withdrawal latency at 5 mg/kg, ip measured up to 60 mins by Hargreaves test. The experiment is classed as functional, organism-based. Summed up:
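CFA (20 μl) injected subcutaneously into the left hindpaw of mice. Compound given i.p. in 5% DMSO/5% Tween 80/90% saline. Heat withdrawal latency recorded with a 5 min inter-stimulation period.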

Experiment [7] has as its system Mus musculus. Nature of the experiment: Analgesic activity in cerulein-induced mouse model of acute pancreatitis assessed as reduction in pancreatic edema at 10 mg/kg, ip administered at 2 hrs interval for 10 hrs starting from post-first cerulein challenge and measured 12 hrs post-first cerulein challenge by H and E staining based histopathological analysis. The format is functional, organism-based. Summed up:
as §2

In experiment [8] the target is T1, Potassium channel subfamily K member 2 (Homo sapiens). The experiment in a line: Activation of recombinant human TREK1 expressed in HEK293T cells assessed as increase in probability of open channel by outside-out patch electrophysiological analysis. The experiment is classed as cell-based. The gist of the method:
as §1

Experiment [9] concerns Mus musculus. Nature of the experiment: Analgesic activity in cerulein-induced mouse model of acute pancreatitis assessed as reduction in myeloperoxidase activity at 10 mg/kg, ip administered at 2 hrs interval for 10 hrs starting from post-first cerulein challenge and measured 12 hrs post-first cerulein challenge. The format is functional, organism-based. The gist of the method: as §2

Experiment [10] deals with Potassium channel subfamily K member 9 (Homo sapiens) (UniProt Q9NPC2). Nature of the experiment: Activation of recombinant human TASK3 expressed in HEK293T cells assessed as increase in K+ current amplitude at 10 uM by whole cell voltage clamp electrophysiological analysis. The format is cell-based. The gist of the method:
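HEK-293T cells transiently transfected with the human K2P channel. Whole-cell clamp at -60 mV, 500-ms ramp -120 to +60 mV. Pipette 140 KCl (pH 7.4), external 145 NaCl/4 KCl (pH 7.3). Compound 10 μM, diluted from 10 mM DMSO stock into external solution.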

Active and inactive are the calls of the source. The calls are words filed in the database; no cut-off is given here.

Potassium channel subfamily K member 9 (Homo sapiens), sequence (Q9NPC2 whole entry): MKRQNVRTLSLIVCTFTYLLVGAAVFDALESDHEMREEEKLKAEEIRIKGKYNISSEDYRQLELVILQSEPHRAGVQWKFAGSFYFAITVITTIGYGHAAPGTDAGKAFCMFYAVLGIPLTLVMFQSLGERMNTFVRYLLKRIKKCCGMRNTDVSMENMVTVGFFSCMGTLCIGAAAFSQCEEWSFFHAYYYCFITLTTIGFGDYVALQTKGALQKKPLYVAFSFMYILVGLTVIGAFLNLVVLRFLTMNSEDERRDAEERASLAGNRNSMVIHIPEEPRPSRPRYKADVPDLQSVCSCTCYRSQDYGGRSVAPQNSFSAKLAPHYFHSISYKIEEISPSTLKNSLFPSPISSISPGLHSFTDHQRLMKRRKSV

For the compound `Cc1ccc2nc(-c3ccc(NC(=O)[C@@H]4CC[C@H](C(=O)O)C4)cc3)sc2c1`, the result in experiment [1] and in experiment [4] was inactive. In experiment [2], the Activity was 1.12 mV. Further, the EC50 in experiment [3] worked out at 11.3 µM. In addition, the outcome in experiment [5], in experiment [6], in experiment [7], in experiment [8], in [9] and in experiment [10] was Active.

In general, EC50 refers to the concentration at which the effect is half-maximal.
